# Screening data deposited in PubChem by several laboratories.
# FAS-TE inh = FAS thioesterase domain inhibitors, primary screen, biochemical, fluorescence intensity, uHTS | hit rate 0.67% among 360,000 | recombinant FAS-TE, OMFH fluorogenic substrate, fluorescence endpoint | AID 602261, 2012 | Fatty acid synthase (Homo sapiens), P49327 | inhibition, % at 15 µM;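 active means compounds whose normalised, plate-corrected inhibition of enzyme fluorescence in the single-dose primary screen is 50% or more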;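 further: 0% = DMSO with enzyme and 100% = substrate without enzyme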
# ADAM17 inh = ADAM17 inhibitors, primary screen, biochemical, QFRET. AID 720648, 2013. inhibition, % at 6.95 µM. recombinant ADAM17, EDANS/DABCYL FRET peptide cleavage. Disintegrin and metalloproteinase domain-containing protein 17 (Homo sapiens), P78536. hit rate 0.83% among 370,000;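 active means inhibition above the mean of compounds lying between control limits plus 3 SD, set per campaign, cut at about 8.5% in these data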;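 further: 0% = DMSO-only wells as the low control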
# ADAM10 inh = human ADAM10 inhibitors, primary screen, biochemical, QFRET, HTS | inhibition, % at 7 µM | Disintegrin and metalloproteinase domain-containing protein 10 (Homo sapiens), O14672 | recombinant ADAM10, EDANS/DABCYL FRET peptide cleavage, 3 h | hit rate 0.62% among 370,000;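 active means inhibition above a per-campaign cutoff equal to the mean of compounds falling between control-based bounds plus 3 SD, cut at about 20% in these data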;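 further: 0% = DMSO wells while the 100% control is not disclosed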
# SENP1 FRET inh = human SENP1 catalytic domain inhibitors, primary screen, biochemical, FRET, uHTS | Sentrin-specific protease 1 (Homo sapiens), Q9P0U3 | recombinant SENP1 catalytic domain, CyPet-SUMO1-YPet FRET cleavage | inhibition, % at 10 µM | hit rate 0.21% among 360,000 | AID 624204, 2012;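 active means inhibition at least 30% at 10 µM, raw YFP signal under a set limit, fluorescence ratio 0.5 to 1.5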;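 further: 0% = enzyme with DMSO and 100% = no enzyme wells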
# Target sequence (Q9P0U3 419-644 limits assumed): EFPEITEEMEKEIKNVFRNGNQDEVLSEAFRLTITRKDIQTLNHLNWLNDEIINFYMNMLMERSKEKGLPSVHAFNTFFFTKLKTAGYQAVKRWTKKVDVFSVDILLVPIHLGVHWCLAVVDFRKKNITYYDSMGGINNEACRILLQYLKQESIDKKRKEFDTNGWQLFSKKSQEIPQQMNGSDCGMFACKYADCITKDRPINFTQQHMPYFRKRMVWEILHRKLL
#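 Assay system: hSENP1 catalytic domain, recombinant. Amount: SENP1 enzyme, 20 pM final. Schedule: 50 min reaction, RT, dark. Technique: FRET, CFP and YFP emission. Control set: no-enzyme wells low, DMSO-plus-enzyme wells high control.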
# ADAM10 counter = ADAM10 inhibitors, counter-screen for ADAM17 exosite inhibitor project, biochemical, FRET, human ADAM10. inhibition, % at 6.95 µM. hit rate 47% among 2,900. shares compounds with ADAM17 inh. recombinant ADAM10, EDANS/DABCYL FRET peptide cleavage, 3 h;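 active means mean inhibition over the triplicate runs exceeds the activity threshold set in the earlier primary screen, cut at about 20% in these data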;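 further: 0% = DMSO wells and 100% = marimastat wells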
# ADAM17 confirm = ADAM17 inhibitors, hit retest, confirmation, biochemical, QFRET peptide cleavage; shares compounds with ADAM17 inh; recombinant ADAM17, EDANS/DABCYL QFRET peptide cleavage; inhibition, % at 6.95 µM; hit rate 65% among 2,900; AID 743257, 2014;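 active means mean inhibition across replicates above the hit cutoff set in the primary screen, cut at about 8.5% in these data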;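 further: 0% = DMSO wells and 100% = marimastat wells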
# The depositor's hits bear a star; . = not tested or not shown. Most compounds without a hit are left out; they make up all but 1.9% or so of the library.
SMILES,FAS-TE inh,ADAM17 inh,ADAM10 inh,SENP1 FRET inh,ADAM10 counter,ADAM17 confirm
O=C(CSc1nc2ccccc2s1)NNC(=S)Nc1ccccc1,-7,0,-4,2,.,.
COc1ccc(CN2CN3CCc4ccccc4C3CS2(=O)=O)cc1 (configuration not stated),.,-5,-7,.,.,.
Cc1cccc(NC(=O)CSc2nnc(SCc3ccc(Cl)cc3)s2)c1,.,8.8*,12,.,15,12*
Cc1cccc(N2CCN(C(=O)c3ccc4ncsc4c3)CC2)c1C,-4,8.9*,8,-2,1,1
COc1nnc(-c2ccc(C(=O)N3C[C@@H]4C[C@H](C3)c3cccc(=O)n3C4)cc2)c2ccccc12,-5,9.6*,4,1,1,7
O=C(CSc1nc2ccccc2c(=O)n1-c1ccc(Cl)cc1)NNC(=S)Nc1ccccc1,.,8,19,.,.,.
O=C(COC(=O)CCc1ccc(S(=O)(=O)N2CCCCC2)cc1)Nc1cccc2ccccc12,22,13*,18,3,26*,12*
Cc1ccc(-c2cc(C(=O)N=Nc3c(O)[nH]c4ccccc34)[nH]n2)cc1C,.,0,0,.,.,.
COc1ccc(NS(=O)(=O)c2ccc3nc(COc4ccc(Cl)c(C)c4)[nH]c3c2)cc1,1,13*,19,-2,27*,19*
C[C@H](O)[C@@H]1CN2CCc3c([nH]c4c(-c5ccc6c(c5)OCO6)cccc34)[C@@H]2C[C@@H]1N(C)C(=O)c1ccccc1F,.,-1,-4,.,.,.
CC(=O)c1ccc(NCCCN2CCC(C(O)(c3ccccc3)c3ccccc3)CC2)cc1,.,3,3,.,.,.
COc1cc(C)c(C(=O)Oc2cc(C)c(C(=O)O)c(O)c2C)c(O)c1C,-150,11*,10,-1,15,11*
O=S(=O)(c1ccccc1Cl)N1CCCC1c1nc(-c2ccccc2Cl)no1 (configuration not stated),18,-2,-7,4,.,.
O=C(NC1CCCCN(Cc2ccc(Cl)cc2)C1=O)c1cccc(F)c1 (configuration not stated),.,-5,-7,.,.,.
c1ccc(-c2nc(NCc3ccco3)c3oc4ccccc4c3n2)cc1,34,9.0*,4,0,29*,19*
Cc1ccc(-n2nnnc2CNC(=O)C2CC(=O)N(c3ccccc3)C2)cc1C (configuration not stated),-5,9.4*,2,0,1,4
COC(=O)[C@H](C(C)C)N(CCc1cn(CC2CCCCC2)nn1)S(=O)(=O)c1ccccc1Br,.,0,3,.,.,.
CCCC1CCC2(CC1)CCC2OC(=S)NCc1ccc(Cl)cc1 (configuration not stated),.,3,8,.,.,.
C/C(=N\NC(=S)NCCc1ccccc1)c1ccc(Cl)cc1,22,9.6*,19,3,9,7
CCOC(=O)c1cccc(NC(=O)CN(C)S(=O)(=O)c2ccco2)c1,.,-2,0,.,.,.
CCOCCn1c(COc2ccccc2)nc2ccccc21,-2,9.4*,3,-1,-9,-3
O=c1[nH][nH]c(-c2ccccc2)c1C=Nc1ccc(C(F)(F)F)cc1,-1,13*,13,2,14,7
Cc1cc(Nc2ccc(OC(F)F)cc2)cc(=O)n1-c1ccc(OC(F)F)cc1,.,-4,-6,.,.,.
COc1c(NC=O)c2c(c([N+](=O)[O-])c1OC)C(=O)OC2,5,8.8*,6,3,-6,-2
COC(=O)[C@]12C[C@H](CC(=O)N3CCC(c4ccccc4)CC3)C(=O)N(Cc3cccc4ccccc34)C1=C[C@H](C(C)C)O[C@@H]2C1CC1,.,-1,-2,.,.,.
CCn1c(SCC(=O)N/N=C/C=C/c2ccccc2[N+](=O)[O-])nnc1-c1ccc(Cl)cc1,.,-3,-3,.,.,.
